According to ChEMBL document CHEMBL1126793, “Effect of trifluoromethyl and other substituents on activity of xanthines at adenosine receptors” (J Med Chem, 1993):

What was measured:
Adenosine receptor A2a = Adenosine receptor A2a (Rattus norvegicus, UniProt P30543); test: Binding affinity for adenosine A2A receptor from rat brain membranes using [3H]CGS-21680
Adenosine receptor A1 = biological target: T1, Adenosine receptor A1 (Rattus norvegicus, UniProt P25099); test: Binding affinity for adenosine A1 receptor from rat brain membranes using [3H]PIA as radioligand
T1 sequence (P25099 whole entry): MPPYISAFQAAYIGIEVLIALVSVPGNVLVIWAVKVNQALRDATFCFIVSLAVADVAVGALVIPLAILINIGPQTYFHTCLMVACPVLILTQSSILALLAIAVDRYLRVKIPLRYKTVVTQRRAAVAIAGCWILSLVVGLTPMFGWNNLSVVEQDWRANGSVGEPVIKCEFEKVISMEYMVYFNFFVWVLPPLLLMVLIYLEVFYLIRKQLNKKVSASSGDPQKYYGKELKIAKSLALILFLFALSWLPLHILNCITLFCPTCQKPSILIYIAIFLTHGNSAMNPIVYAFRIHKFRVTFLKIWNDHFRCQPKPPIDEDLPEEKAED

[1] = biological target: T2, Adenosine receptor A1 (Rattus norvegicus) (UniProt P25099); test: Inhibition of [3H]PIA binding to Adenosine A1 receptor in rat brain membranes at 100 uM; assay type: cell membranes; settings: 250 uM, in the assay text read “250 uM” for “100 uM”
T2 sequence (whole entry): T1 sequence (P25099 whole entry)
Procedure, shortened: (§1)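 Rat brain membranes labelled with 1 nM [3H]-N6-[(R)-phenylisopropyl]adenosine for A1 sites. Nonspecific binding was defined with 10 μM 2-chloroadenosine. The value is percent inhibition of specific binding at the highest concentration tested, which was sometimes limited by solubility.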

[2] = biological target: Adenosine receptor A2a (Rattus norvegicus) (UniProt P30543); test: Inhibition of [3H]-CGS- 21680 binding to Adenosine A2A receptor in rat brain membranes at 20 uM; assay type: cell membranes
Procedure, shortened: (§2)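 Rat striatal membranes incubated with 4 nM [3H]CGS 21680 as the A2a radioligand. Nonspecific binding was defined with 20 μM 2-chloroadenosine. The value is percent inhibition of specific binding at the highest concentration tested, which was sometimes limited by solubility.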

[3] = biological target: Adenosine receptor A2a (Rattus norvegicus) (UniProt P30543); test: Inhibition of [3H]-CGS- 21680 binding to Adenosine A2A receptor in rat brain membranes at […]; assay type: cell membranes; procedure, shortened: as §2
[4] = biological target: Adenosine receptor A2a (Rattus norvegicus) (UniProt P30543); test: Inhibition of [3H]-CGS- 21680 binding to Adenosine A2A receptor in rat brain membranes at 100 uM; assay type: cell membranes; procedure, shortened: as §2
[5] = biological target: Adenosine receptor A2a (Rattus norvegicus) (UniProt P30543); test: Inhibition of [3H]-CGS- 21680 binding to Adenosine A2A receptor in rat brain membranes at 250 uM; assay type: cell membranes; procedure, shortened: as §2
[6] = biological target: T2, Adenosine receptor A1 (Rattus norvegicus); test: Inhibition of [3H]PIA binding to A1 adenosine receptor in rat brain membranes at 250 uM; assay type: cell membranes; procedure, shortened: as §1

Adenosine receptor A2a, sequence (P30543 whole entry): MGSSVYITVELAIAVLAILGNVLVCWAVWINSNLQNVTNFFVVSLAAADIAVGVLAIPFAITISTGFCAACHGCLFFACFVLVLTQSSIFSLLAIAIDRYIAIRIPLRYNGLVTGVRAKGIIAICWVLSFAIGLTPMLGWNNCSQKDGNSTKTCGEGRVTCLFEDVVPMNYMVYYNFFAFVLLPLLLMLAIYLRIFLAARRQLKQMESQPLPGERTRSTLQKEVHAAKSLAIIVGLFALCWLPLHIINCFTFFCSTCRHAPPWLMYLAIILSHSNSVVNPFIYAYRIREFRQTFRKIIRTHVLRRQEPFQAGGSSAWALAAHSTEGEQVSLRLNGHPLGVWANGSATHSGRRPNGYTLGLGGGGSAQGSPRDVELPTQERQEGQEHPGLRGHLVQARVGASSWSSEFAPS
Adenosine receptor A2a (Rattus norvegicus), sequence (P30543 whole entry): as above

Row | Ki (Adenosine receptor A2a) [µM] | Ki (Adenosine receptor A1) [µM] | SMILES | further results
1 | 12 | 49 | Cn1c(=O)c2c(nc(Br)n2C)n(C)c1=O | 
2 | 16 | 17 | Cn1c(=O)c2c(nc(-c3ccc(C(F)(F)F)cc3)n2C)n(C)c1=O | 
3 | 19 | 30 | Cn1c(=O)c2c(nc(C3CCC3)n2C)n(C)c1=O | 
4 | 0.21 | 0.15 | Cn1c(=O)c2[nH]c(-c3ccc(C(F)(F)F)cc3)nc2n(C)c1=O | 
5 | 16 |  | Cn1c(=O)c2c(nc(-c3ccccc3)n2C)n(C)c1=O | 
6 |  | 9.1 | CCC/C=C/c1nc2c(c(=O)n(C)c(=O)n2C)n1C | 
7 | 7.6 | 4.9 | Cc1nc2c(c(=O)n(C)c(=O)n2C)n1C | 
8 | 11 | 5.7 | C=CCn1c(=O)c2c(nc(-c3ccc(C(F)(F)F)cc3)n2C)n(C)c1=O | 
9 | 0.61 | 12 | Cn1c(=O)c2c(nc(/C=C/C(=O)OC(C)(C)C)n2C)n(C)c1=O | 
10 | 29 |  | Cn1c(=O)c2c(nc(C(F)(F)F)n2C)n(C)c1=O | inhibition [1]: 8%
11 | 42 |  | Cn1c(=O)c2c(nc(/C=C/C(=O)O)n2C)n(C)c1=O | inhibition [1]: 3%

More lines, now with the values behind:

Row | SMILES | Ki (Adenosine receptor A2a) [µM] | Ki (Adenosine receptor A1) [µM] | further results
12 | Cn1c(=O)c2[nH]c(-c3ccc(S(=O)(=O)O)cc3)nc2n(C)c1=O | 5.8 |  | 
13 | CCCn1c(=O)c2nc(C(F)(F)F)[nH]c2n(CCC)c1=O |  |  | inhibition [1]: 4.5%; inhibition [2]: 4.3%
14 | CCCn1c(=O)c2nc[nH]c2n(CCC)c1=O | 2.6 |  | 
15 | C=CCn1c(=O)c2c(nc(-c3ccccc3)n2C)n(C)c1=O | 12 | 9 | 
16 | Cn1c(-c2ccc(C(F)(F)F)cc2)nc2c1c(=O)[nH]c(=O)n2C |  | 3.7 | inhibition [3]: 10%
17 | CCC/C=C/c1nc2c(=O)n(C)c(=O)n(C)c2[nH]1 | 0.44 | 0.38 | 
18 | CC(C)Cn1c(=O)n(C)c(=O)c2[nH]c(Br)nc21 |  | 65 | inhibition [4]: 10%
19 | CCCn1c(=O)c2[nH]c(-c3ccccc3)nc2n(CCC)c1=O | 0.14 |  | 
20 | Cn1c(=O)c2c(nc(-c3ccc(S(=O)(=O)O)cc3)n2C)n(C)c1=O | 20 |  | inhibition [1]: 3.3%
21 | CCCn1c(=O)c2[nH]c(-c3ccc(S(=O)(=O)O)cc3)nc2n(CCC)c1=O | 0.79 |  | 
22 | Cn1c(=O)c2[nH]c(Cl)nc2n(C)c1=O |  |  | inhibition [1]: 39%; inhibition [4]: 34%
23 | CCCn1c(=O)c2nc(C)[nH]c2n(CCC)c1=O | 2.8 | 0.6 | 
24 | Cc1nc2c(=O)n(C)c(=O)n(C)c2[nH]1 |  | 8.8 | inhibition [5]: 34%
25 | Cn1c(=O)c2nc(C(F)(F)F)[nH]c2n(C)c1=O |  |  | inhibition [6]: 0%; inhibition [5]: 0%
26 | CCCn1c(=O)c2nc(-c3ccc(C(F)(F)F)cc3)[nH]c2n(CCC)c1=O | 0.042 | 0.0075 | 
27 | Cn1c(=O)c2[nH]c(Br)nc2n(C)c1=O [PAMABROM] |  | 10.2 | inhibition [4]: 36%
28 | Cn1c(=O)c2nc(C3CCC3)[nH]c2n(C)c1=O | 2.8 | 0.19 | 
29 | C=CCn1c(-c2ccc(C(F)(F)F)cc2)nc2c1c(=O)n(CCC)c(=O)n2CCC | 4.2 | 2.9 | 
30 | Cn1c(-c2ccc(S(=O)(=O)O)cc2)nc2c1c(=O)[nH]c(=O)n2C |  |  | inhibition [1]: 1.8%; inhibition [5]: 0%
31 | C=CCn1c(=O)c2c(nc(-c3ccccc3)n2CC=C)n(C)c1=O | 7.7 | 0.66 | 
32 | CCCn1c(=O)c2nc(-c3ccc(S(N)(=O)=O)cc3)[nH]c2n(CCC)c1=O | 0.075 |  | 
33 | Cn1c(-c2ccc(S(N)(=O)=O)cc2)nc2c1c(=O)[nH]c(=O)n2C |  |  | inhibition [1]: 33%; inhibition [5]: 42%
34 | Cn1c(-c2ccccc2)nc2c1c(=O)[nH]c(=O)n2C | 12 |  | 
35 | Cn1c(=O)c2[nH]c(-c3ccccc3)nc2n(C)c1=O [8-PHENYL THEOPHYLLINE] | 0.97 |  | 
36 | CC(C)Cn1c(=O)n(C)c(=O)c2[nH]cnc21 [ISOBUTYLMETHYLXANTHINE] | 5.8 |  | 
37 | C=CCn1c(=O)c2c(nc(-c3ccc(S(=O)(=O)O)cc3)n2C)n(C)c1=O | 27 |  | inhibition [1]: 35%
